Screens as filed in PubChem.
In the library only some 3.7% were active in any assay of this set; here they are far more common.
KCNK9 inh – blocks the human KCNK9 two-pore domain potassium channel. B-score at 10 µM. Q9NPC2. 310,000 tested, 1.2% active. AID 488922. HEK293 KCNK9, FluxOR thallium flux fluorescence; stronger effect = lower value;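 active = ratio B-score over 3 SD below the library mean, with starting fluorescence within 5 SD of its mean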;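 note: negative B-score means less thallium flux so channel inhibition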
KCNQ1 pot – potentiators or activators of human KCNQ1 potassium channel; P51787; 310,000 tested, 0.35% active; CHO-K1 KCNQ1, thallium flux FluxOR fluorescence; stronger effect = higher value; AID 2648; B-score at 10 µM;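 active = fluorescence ratio B-score, a plate-corrected score, at least three library SD, with initial intensity B-score within 5 SD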
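Assay system: stable KCNQ1 CHO-K1 line; medium: assay buffer, equal DMSO in all wells; timing: 90 min dye loading and 20 min compound exposure, both at room temperature; technique: kinetic FluxOR thallium fluorescence, 10-s 1-Hz baseline, 110-s post-stimulus read; read-out basis: B score of baseline-normalized fluorescence ratio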
KCNQ1 inh – human KCNQ1 channel inhibition; AID 2642; 310,000 tested, 1.3% active; B-score at 10 µM; P51787; CHO-K1 KCNQ1, FluxOR thallium flux fluorescence; stronger effect = higher value;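 active = compounds whose thallium flux B-score, printed positive for inhibition, exceeds three library SD while starting fluorescence stays within three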;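 note: channel opened by potassium depolarization with thallium stimulus after 20 min compound exposure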
KCNK3 block – human KCNK3 channel inhibition, primary screen; O14649; CHO-KCNK3 thallium flux, FluxOR fluorescence; stronger effect = lower value; B-score at 10 µM; 340,000 tested, 0.84% active;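 active = B-score under library mean minus 4 SD, starting fluorescence ratio at most library mean plus 5 SD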;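 note: more negative B-score means stronger inhibition of thallium flux through KCNK3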
hERG rescue – shields human hERG channel from block by proarrhythmic agents; Q12809; 310,000 tested, 0.51% active; activation (rescue from dofetilide block), less the hit threshold, % at 10 µM; CHO-hERG, FluxOR thallium flux, dofetilide IC70 present;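 active = activation above the mean of controls blocked by dofetilide plus 5 SD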;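 note: thallium influx through hERG after potassium depolarization seen as dye fluorescence rise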
Target sequence (Q12809 whole entry, looked up): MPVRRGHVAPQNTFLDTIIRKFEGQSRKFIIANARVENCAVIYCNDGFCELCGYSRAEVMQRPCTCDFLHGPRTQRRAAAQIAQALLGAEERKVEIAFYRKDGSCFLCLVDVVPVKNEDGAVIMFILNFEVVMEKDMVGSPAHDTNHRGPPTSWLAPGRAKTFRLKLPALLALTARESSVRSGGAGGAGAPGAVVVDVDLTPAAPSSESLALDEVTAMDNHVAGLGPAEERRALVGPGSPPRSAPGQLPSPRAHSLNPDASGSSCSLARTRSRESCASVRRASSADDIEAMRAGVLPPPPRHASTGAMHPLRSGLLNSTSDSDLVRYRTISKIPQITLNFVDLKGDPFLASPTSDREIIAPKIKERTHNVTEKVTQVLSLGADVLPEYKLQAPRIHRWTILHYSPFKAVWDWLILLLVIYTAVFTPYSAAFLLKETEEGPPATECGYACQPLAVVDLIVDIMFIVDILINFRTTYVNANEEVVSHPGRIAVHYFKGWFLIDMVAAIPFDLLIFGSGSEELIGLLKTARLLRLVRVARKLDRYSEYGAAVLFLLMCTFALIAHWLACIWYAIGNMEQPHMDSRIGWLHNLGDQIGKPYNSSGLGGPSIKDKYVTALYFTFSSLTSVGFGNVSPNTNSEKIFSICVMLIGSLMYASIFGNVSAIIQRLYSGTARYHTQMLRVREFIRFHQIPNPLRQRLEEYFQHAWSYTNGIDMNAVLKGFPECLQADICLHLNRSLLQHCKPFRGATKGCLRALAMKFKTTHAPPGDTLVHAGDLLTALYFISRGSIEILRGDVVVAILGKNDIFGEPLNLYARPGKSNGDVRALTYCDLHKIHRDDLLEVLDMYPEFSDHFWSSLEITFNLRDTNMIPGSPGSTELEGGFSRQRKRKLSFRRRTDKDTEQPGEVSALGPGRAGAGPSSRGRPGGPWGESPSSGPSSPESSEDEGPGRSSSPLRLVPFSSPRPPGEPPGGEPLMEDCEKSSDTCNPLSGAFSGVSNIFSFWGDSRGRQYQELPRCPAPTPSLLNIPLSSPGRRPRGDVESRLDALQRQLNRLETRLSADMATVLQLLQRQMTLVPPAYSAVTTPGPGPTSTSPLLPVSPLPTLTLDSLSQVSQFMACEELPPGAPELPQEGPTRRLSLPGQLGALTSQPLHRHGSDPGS
Kir21 block – blocks the mouse Kir2.1 inward-rectifier potassium channel. P35561. HEK293-Kir2.1, FluxOR thallium flux fluorescence; stronger effect = lower value. B-score at 10 µM. 310,000 tested, 0.85% active;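 active = fluorescence ratio B-score at or below minus 3 SD of library scores, with starting-brightness B-score within 2 SD, cut at about -4.2 in these data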;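 note: channel flux triggered by added potassium and thallium sulfate stimulus; B-score of peak minus minimum fluorescence over baseline after thallium stimulus; more negative B-score means stronger Kir2.1 block with less thallium influx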
KCNK9 inh conf – confirmation of human KCNK9 potassium channel inhibitors; shares compounds with KCNK9 inh; HEK293 KCNK9 cells, FluxOR thallium flux fluorescence; inhibition, % at 10 µM; 4,900 tested, 43% active; AID 492992;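 active = thallium signal inhibited by more than 5 SD of the compound-free buffer control wells, on both duplicate plates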;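 note: 0% = assay buffer control wells without compound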
Kir21 sel – tests whether KCNK9 modulators also affect mouse Kir2.1 | AID 492993 | 4,900 tested, 4% active | Kir2.1 cells, FluxOR thallium flux fluorescence | inhibition, % at 10 µM | shares compounds with KCNK9 inh;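 active = thallium signal drop more than 5 SD beyond the mean of the no-compound control wells, seen in both duplicate plates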;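 note: signal is fluorescence rise after thallium addition divided by baseline fluorescence; plate controls were assay buffer only for no effect and full block by chlorpromazine control for full effect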
KCNK9 uninduced – non-induced cell nonspecific activity of KCNK9 modulators | shares compounds with KCNK9 inh | non-induced KCNK9-HEK293, FluxOR thallium flux | inhibition, % at 10 µM | 4,900 tested, 40% active | AID 492997;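 active = thallium signal drop beyond 5 SD of the untreated control mean, on both duplicate plates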;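 note: plate controls were buffer only IC0 wells for no effect and SID17386958 at its maximal inhibitory level for full effect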
An asterisk follows results filed as active; i = inactive; x = not tested or not shown.

SMILES | KCNK9 inh | KCNQ1 pot | KCNQ1 inh | KCNK3 block | hERG rescue | Kir21 block | KCNK9 inh conf | Kir21 sel | KCNK9 uninduced
OCC1(Cc2cccc(C(F)(F)F)c2)CCN(Cc2cc(F)cc(F)c2)CC1 | i | i | i | i | -23 | 1.3 | i | i | i
CCn1c(SCc2cccc(C)c2)nnc1-c1ccccc1 | i | i | i | i | -14 | -6.1* | i | i | i
O=C(Nc1cccc(-c2nnc(-c3ccccc3)o2)c1)c1ccc(Br)o1 | -20* | i | i | i | -2 | 0.05 | 44%* | i | i
O=C(NC1CCOCC1)C1CCC(=O)N(Cc2ccc(Cl)cc2)C1 (stereo not given) | i | i | i | i | -9 | 1 | x | x | x
Oc1ccc(C[C@H]2CNC(=S)N2CC2CCCN2C[C@H](Cc2ccccc2)N2C[C@H](Cc3ccc(O)cc3)N(CC3CCCCCC3)C2=S)cc1 (stereo not given in full) | x | x | x | i | x | x | x | x | x
Cc1ccc(S(=O)(=O)N(C)c2ccc(C(=O)N3CCc4ccccc4C3)cc2)cc1 | i | i | i | i | -9 | -0.6 | i | i | i
Cc1ccc(S(=O)(=O)N2CCN(C(=O)c3c(-c4ccccc4)noc3C)CC2)cc1 | i | i | i | i | -5 | 0.57 | x | x | x
CC(=O)N1CCN(C(=O)c2ccc(OC3CCN(CCc4ccccc4)CC3)cc2)CC1 | i | i | i | i | -3 | -0.92 | x | x | x
c1ccc(OCCOc2ncnc3ccccc23)cc1 | i | i | i | i | -11 | -1.5 | x | x | x
CCOC(=O)C1CCN(C(=O)C(CCSC)NC(=O)c2ccccc2OC)CC1 (stereo not given) | x | x | x | i | x | x | x | x | x
CC(C)OCCCNC(=O)c1ccc2c(c1)S(=O)(=O)c1ccccc1C2=O | i | i | i | i | -13 | 0.99 | x | x | x
Nc1cccc2c1C(=O)N(CCOc1ccccc1F)C2=O | i | i | i | i | -13 | -0.21 | x | x | x
CC(C)CNC(=S)NNC(=O)c1csc2c1CCC(C)C2 (stereo not given) | i | i | i | i | -8 | -0.92 | x | x | x
Cc1nnc(SCc2ccc(Cl)cc2)nc1/C=C/N(C)C | i | i | i | i | -12 | -0.46 | i | i | i
CN(C(=O)c1ccc(NC(=O)C2CCCN(C(=O)OC(C)(C)C)C2)cc1)C1CCC1 (stereo not given) | x | x | x | i | x | x | x | x | x
Cc1cccc2nc(-c3ccccc3)nc(N3CCC(O)(c4ccc(Cl)cc4)CC3)c12 | -10* | i | i | i | -5 | -0.18 | 61%* | i | 32%*
CCc1nnc(NC(=O)CCC(=O)NCCc2ccccc2)s1 | i | i | i | i | -4 | 0.05 | x | x | x
CCCCn1c(SCc2nc(N)nc(Nc3ccccc3C)n2)nc2ccccc2c1=O | -9.5* | i | i | i | -4 | 1.2 | 40%* | i | i
CC1CC1C(=O)OCC(=O)Nc1cc(S(=O)(=O)N2CCCCC2)ccc1Cl (stereo not given) | x | x | x | i | x | x | x | x | x
CCC(C)Sc1cccc(-c2nc3ccc(Cl)cn3c2NCc2ccccc2)c1 (stereo not given) | i | i | i | i | -24 | -0.36 | x | x | x
COc1ccc2c(c1)-c1c(ssc1=S)C(C)(C)N2C(=O)CSC1=NCCS1 | -12* | i | i | i | -11 | -0.03 | 46%* | i | 38%*
Clc1cccc(OCCN2CCN(CCOc3cccc(Cl)c3)CC2)c1 | i | i | i | i | -23 | -0.51 | i | i | i
O=C1OC(N2C(=O)CC[C@H]2C(=O)Nc2ccc3c(c2)OCO3)c2ccccc21 (stereo not given in full) | i | i | i | i | -5 | 0.67 | x | x | x
CC/C(C)=N/NS(=O)(=O)c1ccc(C)c([N+](=O)[O-])c1 | i | i | i | i | -7 | 1.1 | x | x | x
CCCNC(=O)c1onc(CSc2ccc(Cl)cc2)c1C(=O)NCCC(C)C | i | i | i | i | -8 | 0.18 | i | i | i
SMILES | KCNK9 inh | KCNQ1 pot | KCNQ1 inh | KCNK3 block | hERG rescue | Kir21 block | KCNK9 inh conf | Kir21 sel | KCNK9 uninduced
C[C@H]1C(=O)N(C)CCN1C(=O)c1cccc(OC2CCN(CC(C)(C)C)CC2)c1 | i | i | i | i | -4 | -0.97 | x | x | x
CCCCNC(=O)C1Cc2cc(S(=O)(=O)N3CCCCC3)ccc2N1C(C)=O (stereo not given) | i | i | i | i | -8 | -0.04 | x | x | x
COc1ccc(C(=O)NCc2ccc(N3CCN(C(=O)OC(C)(C)C)CC3)cc2)cc1 | i | i | i | i | 1 | 1.2 | i | i | i
Cc1ccc(-n2nc3c(c2NC(=O)c2ccc4c(c2)OCO4)CS(=O)(=O)C3)c(C)c1 | i | i | i | i | -4 | -0.94 | x | x | x
O=C(CCCN1C(=O)/C(=C\c2ccccc2)SC1=S)N1CCOCC1 | x | x | x | i | x | x | x | x | x
CC1CCc2c(sc(NS(=O)(=O)c3ccccc3)c2C(=O)OC(C)C)C1 (stereo not given) | i | 26* | i | i | 4 | 2.5 | i | i | i
O=C(NS(=O)(=O)N1CCOCC1)C1=C(N2CCCC2)COC1=O | x | x | x | i | x | x | x | x | x
CCOC(=O)C1CCN(C(=O)c2ccc(Oc3cc(Cl)cc(Cl)c3)o2)CC1 | i | i | i | i | -1 | 0.1 | i | i | i
Cc1cccc(NS(=O)(=O)c2cccc(C(=O)N3CCN(C/C=C/c4ccccc4)CC3)c2)c1 | x | x | x | i | x | x | x | x | x
C=CCOc1ccc(/C=C2\SC(=S)N(C(C(=O)O)c3ccccc3)C2=O)cc1 (stereo not given) | i | i | i | i | -22 | -0.02 | i | i | i
Cc1c(CCO)sc[n+]1CC(=O)OCCC12CC3CC(CC(C3)C1)C2 | i | i | i | i | -3 | -0.41 | x | x | x
COc1ccc(CCNC(=O)CSc2nc(-c3ccco3)cc(C(F)(F)F)n2)cc1 | i | i | i | i | -2 | -1.2 | x | x | x
CCOC(=O)/C(=N\Nc1cccc(C(F)(F)F)c1)N(CCOC)CCOC | -8.3* | i | i | i | -13 | -2 | 44%* | i | 34%*
CCC(C(=O)OC)n1cnc2c(nnn2-c2ccc(C)cc2)c1=O (stereo not given) | i | i | i | i | -11 | -1.1 | x | x | x
Cc1ccc(NS(=O)(=O)c2cc(C(=O)O)ccc2Cl)cc1 | i | i | i | i | -5 | 0.48 | x | x | x
CC(NCC(=O)Nc1cc(S(=O)(=O)N2CCCCCC2)ccc1Cl)c1ccccc1 (stereo not given) | i | i | i | i | -12 | 1.2 | i | i | i
